This is an account of results in PubChem BioAssay AID652205 (Vanderbilt Specialized Chemistry Center, 2013).

Calls of active or inactive are those of the source. The rule behind the calls is not given here.

The target of this experiment is Metabotropic glutamate receptor 6 (Homo sapiens) (UniProt O15303). The experiment is described as follows: glutamate potency shift at mGlu6 – cell-based, HEK293A, Galpha15, calcium mobilization, selectivity assay for mGlu5 silent allosteric modulator project (AID 652205). Particulars: HEK293A hmGlu6+Galpha15, Fluo4 calcium mobilization, glutamate CRC; at 10 µM. Put shortly:
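System: HEK293 cells co-expressing human mGlu6 receptor and Galpha15. Medium: HBSS with 2.5 mM probenecid and 20 mM HEPES, pH 7.4. Incubation: Fluo-4 AM dye loading 60 min at 37 °C, compound at 20 s. Technique: Fluo-4 calcium mobilization fluorescence.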
(Calcium assays in cells follow changes in intracellular calcium, usually with a dye or a luminescent sensor.)

Sequence of Metabotropic glutamate receptor 6 (Homo sapiens) (O15303 whole entry, looked up): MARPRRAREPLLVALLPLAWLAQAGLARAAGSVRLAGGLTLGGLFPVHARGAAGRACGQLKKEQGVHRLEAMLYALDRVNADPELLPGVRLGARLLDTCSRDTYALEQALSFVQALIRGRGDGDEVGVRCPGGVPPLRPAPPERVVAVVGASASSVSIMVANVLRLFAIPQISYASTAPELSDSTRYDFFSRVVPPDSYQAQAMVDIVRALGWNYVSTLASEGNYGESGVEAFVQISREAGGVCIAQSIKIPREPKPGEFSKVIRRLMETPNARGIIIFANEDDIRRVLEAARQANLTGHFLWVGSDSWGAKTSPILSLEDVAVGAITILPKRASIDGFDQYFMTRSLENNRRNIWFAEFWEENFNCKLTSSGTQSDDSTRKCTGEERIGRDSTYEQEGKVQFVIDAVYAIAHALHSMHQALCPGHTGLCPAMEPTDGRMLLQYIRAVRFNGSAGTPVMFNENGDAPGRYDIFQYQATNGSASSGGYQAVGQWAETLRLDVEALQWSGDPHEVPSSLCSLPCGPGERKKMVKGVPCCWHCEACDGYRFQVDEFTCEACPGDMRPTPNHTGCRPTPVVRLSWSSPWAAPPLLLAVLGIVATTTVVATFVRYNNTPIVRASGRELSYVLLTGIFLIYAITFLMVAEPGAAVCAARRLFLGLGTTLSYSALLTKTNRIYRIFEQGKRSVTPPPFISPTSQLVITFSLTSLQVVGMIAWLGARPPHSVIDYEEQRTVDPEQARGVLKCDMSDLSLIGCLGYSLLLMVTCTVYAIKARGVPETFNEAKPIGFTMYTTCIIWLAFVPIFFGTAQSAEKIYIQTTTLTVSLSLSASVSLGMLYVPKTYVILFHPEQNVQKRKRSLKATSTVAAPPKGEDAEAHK

As for `O=C(c1ccc(C#Cc2cccc(F)c2)cn1)N1CC2CC2C1` (stereo unspecified), the glutamate EC50 fold shift was 0.859 (inactive).
